Laboratory results published in PMC9946004 (Infection and Drug Resistance, 2023).
Converted amounts (≈) assume the structure as drawn.

How the values were obtained:
Experiment in all cases: MIC by broth microdilution
Assay type in all cases: cell-based
Settings in all cases: Staphylococcus aureus
[1] = tested on: S. aureus 18-W27-73 (MRSA)
How it was run: (§1)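 Broth microdilution per CLSI 2018 in Mueller–Hinton broth, in triplicate. Inoculum was 5×10^5 CFU/mL, incubated 20 h at 37 °C. MIC was the lowest concentration with no visible growth. ATCC29213 served as the quality-control strain.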

[2] = tested on: S. aureus 18-W26-14 (MRSA)
How it was run: as §1

S. aureus ATCC29213 = tested on: S. aureus ATCC29213
How it was run: as §1

| SMILES | MIC [1] | MIC [2] | MIC (S. aureus ATCC29213) |
| --- | --- | --- | --- |
| CC(=O)NC[C@H]1CN(c2ccc(N3CCOCC3)c(F)c2)C(=O)O1 [Linezolid, linezolid] | 2 µg/mL (≈ 5.93 µM) | 4 µg/mL (≈ 11.9 µM) | 2 µg/mL (≈ 5.93 µM) |
| CN[C@H](CC(C)C)C(=O)N[C@H]1C(=O)N[C@@H](CC(N)=O)C(=O)N[C@H]2C(=O)N[C@H]3C(=O)N[C@H](C(=O)N[C@H](C(=O)O)c4cc(O)cc(O)c4-c4cc3ccc4O)[C@H](O)c3ccc(c(Cl)c3)Oc3cc2cc(c3O[C@@H]2O[C@H](CO)[C@@H](O)[C@H](O)[C@H]2O[C@H]2C[C@](C)(N)[C@H](O)[C@H](C)O2)Oc2ccc(cc2Cl)[C@H]1O [Vancomycin, vancomycin] | 1 µg/mL (≈ 0.69 µM) | 2 µg/mL (≈ 1.38 µM) | 1 µg/mL (≈ 0.69 µM) |
